The nature of series [1]: Acute toxicity in albino mouse assessed as percent mortality after 24 hrs. Format: organism-based. The settings on record: in vivo, read-out: ALD50.
In series [2] the test system is Mus musculus. Kind of series: Analgesic activity in Albino mouse assessed as number of acetic acid-induced writhing at 50 mg/kg, po after 30 min. It is filed as functional. (Writhing tests count abdominal constrictions after an irritant is injected.)
In series [3] the test system is Rattus norvegicus. Kind of series: Antiinflammatory activity against carrageenan-induced hind paw oedema in Charles foster rat assessed as inhibition of paw oedema at 50 mg/kg, po after 1 hr. Further details: scale not given: the % may be the effect or the level left. Format: functional. The procedure, abridged: (§1)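 Charles-Foster albino rats of either sex, no pregnant females, 70–95 days old, 100–150 g. Oral dose of 25, 50 or 100 mg/kg given 1 h before carrageenan. Carrageenan was a fresh 1% suspension in 0.9% saline, 0.05 mL under the plantar aponeurosis of the right hind paw. Paw volume measured by plethysmometer before and 3 h after carrageenan. Result is percent inhibition of oedema.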
(In the carrageenan paw model, swelling and tenderness develop within hours.)

The test system of series [4] is Mus musculus. Briefly: Analgesic activity in Albino mouse assessed as number of acetic acid-induced writhing at 25 mg/kg, po after 30 min. It is filed as functional.
The species named for series [5] is Rattus norvegicus. Briefly: Ulcerogenic activity in 24 hrs fasted Charles foster rat. Format: functional. An outline of the steps: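 Albino rats fasted 24 h, then given compound. Killed 8 h after dosing. Stomach and small intestine examined for hyperaemia, epithelial shedding, petechial or frank haemorrhage, and erosion or ulceration with or without perforation. Any one of these counted as ulcerogenic. Route reported as i.p. for the UD50.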

Series [6] concerns Rattus norvegicus. Briefly: Antiinflammatory activity against carrageenan-induced hind paw oedema in Charles foster rat assessed as inhibition of paw oedema at 100 mg/kg, po after 1 hr. Further details: scale not given: the % may be the effect or the level left. Format: functional. The procedure, abridged:
as §1

Series [7] has as its system Mus musculus. Briefly: Analgesic activity in Albino mouse assessed as number of acetic acid-induced writhing at 100 mg/kg, po after 30 min. It is filed as functional.
For series [8], the system named is Rattus norvegicus. Kind of series: Antiinflammatory activity against carrageenan-induced hind paw oedema in Charles foster rat assessed as inhibition of paw oedema at 25 mg/kg, po after 1 hr. Format: functional. Further details: scale not given: the % may be the effect or the level left. The procedure, abridged: as §1

Where only a bound is given, the exact number is not on record here.

For the compound `O=C1C(Cl)C(c2ccccc2)N1NCc1nc2ccc(Br)cc2c(=O)n1-c1nc(-c2ccc(Cl)cc2)cs1` (centres undefined), in series [1], the LD50 at 24 h is above 1000 mg/kg. For the same compound, the Activity in series [2] is reported as 28.59%; in series [3] it was 29.16%.

Take `Cc1ccc(C2C(Cl)C(=O)N2NCc2nc3ccc(Br)cc3c(=O)n2-c2nc(-c3ccc(Cl)cc3)cs2)cc1` (centres undefined): in series [1], the LD50 at 24 h was above 1000 mg/kg. In addition, the Activity in series [2] amounted to 29.12%; in series [3] it was 29.88%.

On to `O=c1c2cc(Br)ccc2nc(CN/N=C/c2ccccc2Cl)n1-c1nc(-c2ccc(Cl)cc2)cs1`, for which the LD50 at 24 h in series [1] was above 1000 mg/kg. Also, the Activity is recorded as 24.68% in series [2] and 26.44% in series [3].

`COc1ccc(C2C(Cl)C(=O)N2NCc2nc3ccc(Br)cc3c(=O)n2-c2nc(-c3ccc(Cl)cc3)cs2)cc1` (centres undefined): the LD50 at 24 h in series [1] was above 1000 mg/kg. The Activity in series [2] turned out to be 30.67%; in series [3] it was 31.67%.

With `COc1ccccc1C1C(Cl)C(=O)N1NCc1nc2ccc(Br)cc2c(=O)n1-c1nc(-c2ccc(Cl)cc2)cs1` (centres undefined), the LD50 at 24 h in series [1] is above 1000 mg/kg. For the same compound, the figures for the Activity in series [2] and in series [3] were 31.89% and 32.45%, respectively.

Turning to `O=C1C(Cl)C(c2ccccc2Cl)N1NCc1nc2ccc(Br)cc2c(=O)n1-c1nc(-c2ccc(Cl)cc2)cs1` (centres undefined), the LD50 at 24 h in series [1] is above 1000 mg/kg. The values for the Activity in series [2] and in series [3] were 34.11% and 34.21%, respectively.

With `O=c1c2cc(Br)ccc2nc(CN/N=C/c2ccc(Cl)cc2)n1-c1nc(-c2ccc(Cl)cc2)cs1`, the LD50 at 24 h in series [1] is above 1000 mg/kg. Further, the values for the Activity in series [2] and in series [3] were 23.42% and 25.12%, respectively.

Turning to `O=C1CSC(c2ccccc2Cl)N1NCc1nc2ccc(Br)cc2c(=O)n1-c1nc(-c2ccc(Cl)cc2)cs1` (centres undefined), in series [1], the LD50 at 24 h was above 1000 mg/kg. In addition, the Activity in series [2] amounted to 37.36%; in series [4] it was 14.22%; in series [6], 67.45%; in series [3] it was 38.35%; in series [7], 61.12%; in series [8], 17.84%. The same compound had a UD50 in series [5] of 195.6 mg/kg.

In the case of `O=C1CSC(c2ccc(O)cc2)N1NCc1nc2ccc(Br)cc2c(=O)n1-c1nc(-c2ccc(Cl)cc2)cs1` (centres undefined), in series [1], the LD50 at 24 h was above 1000 mg/kg. The Activity is 33% in series [2] and 35.13% in series [3].

In the case of `O=C1C(Cl)C(c2ccc(Cl)cc2)N1NCc1nc2ccc(Br)cc2c(=O)n1-c1nc(-c2ccc(Cl)cc2)cs1` (centres undefined), the LD50 at 24 h in series [1] was above 1000 mg/kg. The Activity in series [2] is given as 32.62%; in series [3], 33.07%.

Consider `O=C1CSC(c2ccc(Cl)cc2)N1NCc1nc2ccc(Br)cc2c(=O)n1-c1nc(-c2ccc(Cl)cc2)cs1` (centres undefined), for which the LD50 at 24 h in series [1] was above 1000 mg/kg. Further, the Activity was determined as 36.26% in series [2] and 37.06% in series [3].

With `COc1ccccc1/C=N/NCc1nc2ccc(Br)cc2c(=O)n1-c1nc(-c2ccc(Cl)cc2)cs1`, the LD50 at 24 h in series [1] was above 1000 mg/kg. The Activity in series [2] is reported as 22.18%; in series [3] it was 24.66%.

Take `COc1ccc(C2SCC(=O)N2NCc2nc3ccc(Br)cc3c(=O)n2-c2nc(-c3ccc(Cl)cc3)cs2)cc1` (centres undefined): in series [1], the LD50 at 24 h was above 1000 mg/kg. In addition, the Activity in series [2] stood at 34.27%; in series [3], 36.11%.

On to `O=C1C(Cl)C(c2ccc(O)cc2)N1NCc1nc2ccc(Br)cc2c(=O)n1-c1nc(-c2ccc(Cl)cc2)cs1` (centres undefined), for which the LD50 at 24 h in series [1] is above 1000 mg/kg. For the same compound, the figures for the Activity in series [2] and in series [3] were 29.92% and 30.65%, respectively.

As for `O=C1CSC(c2ccccc2)N1NCc1nc2ccc(Br)cc2c(=O)n1-c1nc(-c2ccc(Cl)cc2)cs1` (centres undefined), the LD50 at 24 h in series [1] is above 1000 mg/kg. The Activity in series [2] is listed as 32.45%; in series [3] it was 33.88%.

For `CN(C)c1ccc(C2C(Cl)C(=O)N2NCc2nc3ccc(Br)cc3c(=O)n2-c2nc(-c3ccc(Cl)cc3)cs2)cc1` (centres undefined), the LD50 at 24 h in series [1] was above 1000 mg/kg. For the same compound, the figures for the Activity in series [2] and in series [3] were 27.35% and 28.55%, respectively.

Consider `CN(C)c1ccc(/C=N/NCc2nc3ccc(Br)cc3c(=O)n2-c2nc(-c3ccc(Cl)cc3)cs2)cc1`, for which the LD50 at 24 h in series [1] was above 1000 mg/kg. Also, the results for the Activity in series [2] and in series [3] were 16.84% and 17.88%, respectively.

In the case of `COc1ccc(/C=N/NCc2nc3ccc(Br)cc3c(=O)n2-c2nc(-c3ccc(Cl)cc3)cs2)cc1`, the LD50 at 24 h in series [1] was above 1000 mg/kg. For the same compound, the results for the Activity in series [2] and in series [3] were 21.69% and 23.29%, respectively.

For the compound `Cc1ccc(C2SCC(=O)N2NCc2nc3ccc(Br)cc3c(=O)n2-c2nc(-c3ccc(Cl)cc3)cs2)cc1` (centres undefined), the LD50 at 24 h in series [1] is above 1000 mg/kg. Moreover, the Activity in series [2] is recorded as 32.87%; in series [3], 34.25%.

Regarding `COc1ccccc1C1SCC(=O)N1NCc1nc2ccc(Br)cc2c(=O)n1-c1nc(-c2ccc(Cl)cc2)cs1` (centres undefined), the LD50 at 24 h in series [1] was above 1000 mg/kg. Also, the figures for the Activity in series [2] and in series [3] were 35.43% and 36.98%, respectively.

For `CCCCC1C(=O)N(c2ccccc2)N(c2ccccc2)C1=O` [PHENYLBUTAZONE], the Activity in series [2] is reported as 36.5%; in series [4], 16.3%; in series [6] it was 66.58%; in series [3] it was 38.9%; in series [7], 60.23%; in series [8], 18.46%. Also, in series [5], the UD50 came to 66.6 mg/kg.

For `O=c1c2cc(Br)ccc2nc(CN/N=C/c2ccc(O)cc2)n1-c1nc(-c2ccc(Cl)cc2)cs1`, the LD50 at 24 h in series [1] was above 1000 mg/kg. The Activity was determined as 18.96% in series [2] and 20.23% in series [3].

As to `O=c1c2cc(Br)ccc2nc(CN/N=C/c2ccccc2)n1-c1nc(-c2ccc(Cl)cc2)cs1`, the LD50 at 24 h in series [1] was above 1000 mg/kg. Moreover, the values for the Activity in series [2] and in series [3] were 17.12% and 18.75%, respectively.

In the case of `Cc1ccc(/C=N/NCc2nc3ccc(Br)cc3c(=O)n2-c2nc(-c3ccc(Cl)cc3)cs2)cc1`, the LD50 at 24 h in series [1] is above 1000 mg/kg. Further, the Activity in series [2] worked out at 18.52%; in series [3] it was 19.14%.

Consider `CN(C)c1ccc(C2SCC(=O)N2NCc2nc3ccc(Br)cc3c(=O)n2-c2nc(-c3ccc(Cl)cc3)cs2)cc1` (centres undefined), for which, in series [1], the LD50 at 24 h is above 1000 mg/kg. The Activity worked out at 28.76% in series [2] and 32.89% in series [3].

The values are drawn from ChEMBL document CHEMBL1139170, “Synthesis of 3-[4'-(p-chlorophenyl)-thiazol-2'-yl]-2-[(substituted azetidinone/thiazolidinone)-aminomethyl]-6-bromoquinazolin-4-ones as anti-inflammatory agent” (Bioorg Med Chem, 2007).
